Screening results as filed in PubChem.
DDE Tn7 FP inh: inhibitors of Tn7 peptide binding to fibrin DD(E), primary screen, biochemical, fluorescence polarization, human fibrin, Tn7 probe; FP displacement of FITC-Tn7 peptide from fibrin DD(E); 0% = median of compound wells per plate; 370,000 tested, 0.13% active; inhibition, % at 8.3 µM; Fibrinogen beta chain (Homo sapiens), P02675;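 active = inhibition above the mean of compounds falling within the control limits plus 3 SD of them, cut at about 14% in these data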;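 also: 0% = plate median of compound wells and 100% = 10 µM Aha-Tn7 peptide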
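Assay system: Fibrin-DD(E) protein isolated from polymerized human fibrin clots; read-out basis: percent inhibition; medium: Tris/NaCl/CaCl2 buffer, pH 7.8; signal: FP measurement; incubation: 10 min plus 3 h, room temperature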
TCR-CD3 inh: inhibitors of human TCR-CD3 interaction, primary screen, biochemical, fluorescence, TAMRA-labeled TCR probe. T-cell receptor (TCR). inhibition, % at 9.4 µM. 360,000 tested, 0.37% active;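 also: recombinant mutant TCR 2C K166C tagged with TAMRA read by polarization; 0% = receptor in buffer alone and 100% = receptor with positive control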
Tn6 DDE FP: inhibitors of Tn6 peptide binding to fibrin DD(E), primary screen, biochemical, fluorescence polarization, human fibrin, Tn6 probe; Fibrinogen beta chain (Homo sapiens), P02675; Fibrin DD(E) TRITC-Tn6 fluorescence polarization displacement; inhibition, % at 8.3 µM; 370,000 tested, 0.21% active; AID 720509, 2013;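 active = inhibition above a per-campaign cutoff: mean of compounds within control limits plus 3 SD, cut at about 15% in these data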;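 also: 0% = median of all compound wells on the plate and 100% = blocking peptide control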
mABHD4 FP: ABHD4 inhibitors, primary screen, biochemical, fluorescence polarization, mouse. purified mABHD4, FP-Rh probe fluorescence polarization. 370,000 tested, 0.54% active. inhibition, % at 8.92 µM. AID 720543, 2013;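 active = inhibition exceeding the mean over every tested compound plus 3 SD, cut at about 30% in these data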;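 also: 0% = plate median of compound wells and 100% = S159A mutant with DMSO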
Target sequence (Q8VD66 whole entry, looked up): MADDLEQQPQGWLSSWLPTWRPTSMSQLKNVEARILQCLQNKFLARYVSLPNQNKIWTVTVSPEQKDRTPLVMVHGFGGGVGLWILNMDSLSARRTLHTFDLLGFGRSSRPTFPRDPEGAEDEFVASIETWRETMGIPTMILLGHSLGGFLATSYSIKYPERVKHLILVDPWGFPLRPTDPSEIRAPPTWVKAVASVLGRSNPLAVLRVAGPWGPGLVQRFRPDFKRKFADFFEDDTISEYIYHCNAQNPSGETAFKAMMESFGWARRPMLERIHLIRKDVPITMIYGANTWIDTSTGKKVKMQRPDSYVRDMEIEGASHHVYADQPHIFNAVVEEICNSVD
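Assay system: mouse ABHD4 enzyme, wild type / Also added: fluorescent activity-based probe FP-Rh / Doses: single nominal dose of 8.92 µM, 0.89% DMSO final / Timing: 45 min compound pre-incubation plus 60 min probe step, 25 °C / Signal: FP readout, ex 525 nm / em 598 nm / Control set: S159A mutant/DMSO as 100%, compound-well median as 0%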
HTRA1 inh: HTRA1 serine protease inhibitors, primary screen, biochemical, fluorescence polarization, HTS; Q92743; recombinant HTRA1, FP-rhodamine activity-based probe; inhibition, % at 5.96 µM; 340,000 tested, 0.5% active; in the data active = inhibition above about 36%;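 also: 0% = enzyme with DMSO and 100% = wells lacking enzyme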
SIAE inh: human SIAE inhibitors, primary screen, biochemical, fluorescence polarization, FP-Rh probe, 1536-well HTS. 370,000 tested, 0.69% active. Sialate O-acetylesterase (Homo sapiens), Q9HAT2. SIAE FP-Rh probe binding. AID 1053197, 2014. inhibition, % at 9.66 µM;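 active = inhibition above a cutoff: mean of compounds within the control limits plus 3 SD of those, cut at about 17% in these data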;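 also: 0% = plate median of compound wells and 100% = probe without SIAE protein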
HTRA1 conf: HTRA1 protease inhibitors, retest, confirmation, biochemical, fluorescence polarization; shares compounds with HTRA1 inh; recombinant HTRA1, FP-rhodamine activity-based probe; inhibition, % at 5.96 µM; 1,600 tested, 66% active; AID 540248, 2011;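 active = mean inhibition over three repeats above a set limit taken from the earlier primary screen, cut at about 37% in these data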;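 also: 0% = HTRA1 with DMSO and 100% = wells lacking HTRA1; inhibitors block probe binding so polarization drops and inhibition rises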
BSA TAMRA ctr: compounds interfering with TAMRA-BSA probe, counter-screen for TCR-CD3 interaction inhibitor project, biochemical, fluorescence, TAMRA-labeled BSA; shares compounds with TCR-CD3 inh; TAMRA-labeled BSA probe fluorescence counterscreen; inhibition, % at 9.4 µM; 1,200 tested, 10% active; in the data active = inhibition above about 23%;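 also: 0% = buffer low control and 100% = reference high control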
TCR-CD3 conf: TCR-CD3 interaction inhibitors, retest, confirmation, biochemical, fluorescence, TAMRA-labeled TCR probe. shares compounds with TCR-CD3 inh. TAMRA-labeled TCR probe fluorescence binding assay. inhibition, % at 9.4 µM. 1,200 tested, 48% active
DDE Tn6 FP ctr: counter-screen for inhibitors of Tn6 peptide binding to fibrin DD(E). shares compounds with Tn6 DDE FP. TRITC-Tn6 fluorescence polarization displacement; 0% = median of compound wells, not DMSO. inhibition, % at 8.3 µM. 680 tested, 2% active;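 active = inhibition above the mean of test compounds lying between the control limits plus 3 SD of those, cut at about 14% in these data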;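 also: 0% = median of compound wells and 100% = wells with Aha-Tn7 blocking peptide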
DDE Tn6 confirm: inhibitors of Tn6 peptide binding to fibrin DD(E), confirmation, biochemical, fluorescence polarization, human fibrin, Tn6 probe; inhibition, % at 8.3 µM; AID 720631, 2013; 680 tested, 10% active; FP displacement of TRITC-Tn6 peptide from DD(E); 0% = per-plate median of test wells; shares compounds with Tn6 DDE FP;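 active = inhibition above the mean of compounds lying within the control limits plus 3 SD, cut at about 16% in these data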;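 also: 100% = high control wells holding a competing inhibitor peptide at 10 µM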
mABHD4 conf: ABHD4 inhibitors, retest, confirmation, biochemical, fluorescence polarization, mouse | shares compounds with mABHD4 FP | purified mABHD4, FP-Rh probe fluorescence polarization | inhibition, % at 8.92 µM | 1,800 tested, 55% active | AID 720658, 2013;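 active = mean inhibition across replicates above the hit cutoff set in the primary screen, cut at about 30% in these data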;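 also: 0% = wild-type ABHD4 with DMSO and 100% = catalytically dead S159A mutant with DMSO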
SIAE confirm: human SIAE inhibitors, retest, confirmation, biochemical, fluorescence polarization, FP-Rh probe, triplicate. SIAE FP-Rh activity-based probe. shares compounds with SIAE inh. 2,300 tested, 13% active. inhibition, % at 9.66 µM;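 active = mean inhibition of the replicates above the hit cutoff set in the primary screen, cut at about 17% in these data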;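 also: 0% = SIAE with DMSO and probe and 100% = probe without SIAE; inhibitors lower polarization as more probe stays unbound to SIAE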
An asterisk follows results filed as active; · = not tested or not shown. Shown are actives, neighbours in structure and some others; about 1.8% of the full set was active somewhere. Rule as the data show it, unless noted: active = inhibition above about 19%; inactive = the rest.

SMILES | DDE Tn7 FP inh | TCR-CD3 inh | Tn6 DDE FP | mABHD4 FP | HTRA1 inh | SIAE inh | HTRA1 conf | BSA TAMRA ctr | TCR-CD3 conf | mABHD4 conf | SIAE confirm | others
COc1ccc(N)c2c1C(=O)c1ccccc1C2=O | 3 | 4 | 72* | 44* | 38* | 20* | 34 | · | · | 1 | 12 | DDE Tn6 FP ctr=4;DDE Tn6 confirm=58*
Cc1nc2ccccc2n1CC(=O)c1ccccc1 | -4 | 2 | -2 | -3 | -6 | 8 | · | · | · | · | ·
O=C1C=C(O)c2c(O)cc(O)c(O)c2C1=O | 2 | 63* | 2 | 84* | 78* | 51* | 56* | -3 | 64* | 57* | 10
O=C(CC1Nc2cccc3cccc(c23)NC1=O)Nc1ccccc1 (stereo not drawn) | -9 | 4 | -5 | 32* | 72* | 23* | 2 | · | · | 42* | 4
O=C(COc1coc(CN2CCN(c3ccccc3)CC2)cc1=O)Nc1ccccc1 | -1 | 0 | 12 | 8 | 2 | 13 | · | · | · | · | ·
Cn1c(CN2CCCCC2)nc2cc(NC(=O)c3ccccc3Cl)ccc21 | -3 | 2 | -6 | -2 | -4 | -2 | · | · | · | · | ·
O=C(N/N=C/c1c(O)ccc2ccccc12)c1ccc(CO)nc1 | -10 | 34* | -4 | 23 | 48* | 35* | 46* | -16 | 25* | · | 12
Nc1ccc(C(=O)OCCc2ccccc2)cc1 | -2 | 8 | 0 | -6 | -7 | 0 | · | · | · | · | ·
CC(=O)c1cccc(NC(=S)NC(=O)c2ccccc2)c1 | 0 | -4 | -1 | 0 | -2 | 6 | · | · | · | · | ·
CC(=O)N1c2cc(S(=O)(=O)Nc3c(C)n(C)n(-c4ccccc4)c3=O)c(Br)cc2CC1C (stereo not drawn) | -7 | · | -5 | 6 | · | 0 | · | · | · | · | ·
Nc1cc(N)cc(-c2nc3ccccc3[nH]2)c1 | 0 | -8 | -13 | 12 | 47* | 31* | 21 | · | · | · | 5
O=C(NCc1ccccn1)C1Nc2ccc(OC(F)(F)F)cc2C2C=CCC12 (stereo not drawn) | 6 | -7 | 2 | 48* | 43* | 17* | -1 | · | · | -4 | 1
O=C(O)C1C2C=CC(C2)C1C(=O)NCc1cccc(Cl)c1 (stereo not drawn) | 1 | -4 | 4 | -1 | 1 | -3 | · | · | · | · | ·
Cc1ccc(N=Cc2cccc(O)c2O)c(C)c1 | 0 | 10 | 1 | 49* | 84* | 20* | 43* | · | · | 30* | 8
Cc1ccc(S(=O)(=O)Nc2nc3ccccc3nc2NCc2ccco2)cc1 | 2 | 67* | 44* | 55* | 43* | 23* | -6 | -2 | 3 | -5 | 2
C[C@H]1[C@@H](c2ccccc2)Oc2c(Cl)cccc2S(=O)(=O)N1C | -3 | -1 | 11 | 0 | · | -1 | · | · | · | · | ·
CCOC(=O)C1=CN(Cc2ccco2)S(=O)(=O)N(C)C1c1ccc(C(F)(F)F)cc1 (stereo not drawn) | 0 | 5 | -6 | -8 | -19 | -5 | · | · | · | · | ·
Cc1cc(NS(=O)(=O)c2ccc(NC(=O)CSc3nnc(-c4ccncc4)n3Cc3ccco3)cc2)nc(C)n1 | 2 | · | -3 | 0 | · | -6 | · | · | · | · | ·
CCOC(=O)C1C2C=CC3(CN(c4ccc(Cl)c(F)c4)C(=O)C13)O2 (stereo not drawn) | 0 | -6 | 0 | 1 | 3 | -7 | · | · | · | · | ·
CCN(CCCNc1cc2c(c(N)c1S(=O)(=O)O)C(=O)c1ccccc1C2=O)c1ccccc1 | 9 | 3 | 9 | 102* | 86* | 33* | 83* | · | · | 103* | 23*
CCC(=O)NC(c1ccc(OC)c(OC)c1)c1cc(Cl)c2cccnc2c1O (stereo not drawn) | 4 | -1 | 11 | 7 | 52* | 26* | 81* | · | · | · | 11
O=C(/C=C/c1ccc(O)c(O)c1)c1ccc(S(=O)(=O)N2CCCCCC2)cc1 | -10 | 9 | 0 | 25 | 55* | 45* | 56* | · | · | · | -2
Oc1ccc(/C=N/Nc2ccc(Cl)nn2)c(O)c1O | 2 | 56* | -5 | 40* | 57* | 23* | 41* | -20 | 55* | 81* | -4
COc1ccccc1N=Nc1ccc(O)c2ncccc12 | -4 | 2 | -3 | 38* | 81* | 15 | 62* | · | · | 36* | ·
COc1ccc(C2COc3cc(O)ccc3C2)c(OC)c1O (stereo not drawn) | -7 | -10 | 2 | 2 | -6 | 5 | · | · | · | · | ·
O=C(Nc1ccccc1)c1ccccc1NC(=O)c1ccccc1[N+](=O)[O-] | 3 | -4 | -3 | 2 | -15 | -5 | · | · | · | · | ·
Cn1c2ccccc2c2cc(/C=N/NC(=O)c3cc(O)ccc3O)ccc21 | 5 | 43* | -16 | 52* | 64* | 50* | 64* | -18 | 23* | 0 | 5
COc1ccccc1C(NC(C)=O)c1cc(Cl)c2cccnc2c1O (stereo not drawn) | -2 | 5 | -1 | 6 | 49* | 22* | 71* | · | · | · | 14
